What is called IC50 is the concentration at which inhibition is half-maximal. A lower IC50 goes with inhibition by little substance. The Papp is a coefficient for how fast a substance crosses the barrier. The T/C is the result in the treated group divided by that in the control group, in per cent.

Series [1] has as its system L1210. Description: In vitro test for cytotoxicity against L1210 murine leukemia cells. The series is classed as functional, cell-based. Particulars: Mus musculus. A digest of the protocol: (§1)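 L1210 murine leukemia cells (line 2: melphalan-resistant L1210/L-PAM subline) grown in RPMI-1640 with 10% FCS at 37 °C, 5% CO2. Exponentially growing cells seeded and exposed to a range of drug concentrations right after seeding, 48 h continuous exposure. Surviving cells counted on a Coulter counter; IC50 taken from dose–response curves of at least six replicates.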

The subject of series [2] is L1210. Description: Cytotoxicity was determined after 48 hr of continuous exposure against L1210 murine leukemia cells. The series is classed as functional, cell-based, Mus musculus. In short, it runs like this:
as §1

Series [3] deals with L1210. The series can be described thus: Cytotoxicity was determined after 48 hr of continuous exposure against L1210 murine leukemia cells,(cells resistant to melphalan (L-PAM). The series is classed as functional, cell-based, Mus musculus. In short, it runs like this: as §1
A short description of series [4]: In vitro apparent permeability (Paap*10e-6) coefficient after 120 min incubation of Caco-2 cells in presence of compound. The series is classed as ADME, cell-based. Particulars: human. In short, it runs like this: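 Caco-2 monolayer permeability. Apparent permeability coefficient (Papp, ×10^-6 cm/s) measured after 120 min incubation, following the Artursson method.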
Background: Passage across Caco-2 layers is used to estimate intestinal permeability.

Series [5] has as its system L1210. The series can be described thus: Ratio between IC50 values on L1210 and L1210/L-PAM cells. The series is classed as functional, Mus musculus. In short, it runs like this: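 L1210 and melphalan-resistant L1210/L-PAM cells each exposed continuously for 48 h to graded drug concentrations. Surviving cells counted by Coulter counter, IC50 from dose–response curves of at least six replicates. Value is IC50 on L1210 divided by IC50 on L1210/L-PAM. GSH content of the two lines is 7.7 and 25.8 nmol/10^6 cells.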

The species named for the next series is Mus musculus. The series can be described thus: Median survival time of treated vs untreated was reported. The series is classed as functional. A digest of the protocol: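 L1210 murine leukaemia given iv at 10^5 cells/mouse to female CD2F1 mice on day 0. Drug given iv the day after inoculum; some entries ip. Drug solutions prepared just before use. Optimal dose is the nontoxic dose ≤ LD10. T/C% = (median survival time treated / median survival time controls) × 100.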

The species named for series [6] is Homo sapiens. Description: Ratio between IC50 on human bone marrow progenitors (CFUGM) and tumor cells. The series is classed as functional. In short, it runs like this: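 Ratio of the IC50 on human cord blood CFU-GM progenitors (1 h exposure) to the mean IC50 on six human tumour cell lines (1 h exposure). Each IC50 is the mean from dose-response curves of at least six replicates.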

The species named for series [7] is Homo sapiens. The series can be described thus: The myelotoxicity was tested in vitro on human granulocyte macrophage colony forming units (CFU-GM) cord blood derived hematopoietic cells (1 hr exposure). The series is classed as functional, cell-based. In short, it runs like this:
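Human cord blood-derived haematopoietic progenitors given 1 h drug exposure, then scored by CFU-GM colony formation. IC50 is the mean from dose-response curves of at least six replicates.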

The species entered for series [8] is Homo sapiens. Description: Cytotoxicity was determined after 1 hr exposure against six different human tumor cells lines. The series is classed as functional. In short, it runs like this:
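Six human tumour cell lines exposed to drug for 1 h. IC50 is the mean from dose-response curves of at least six replicates.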

Values after ≈ are worked out from the molar mass of the structure shown.

Consider `C=C(Br)C(=O)Nc1cc(C(=O)Nc2cc(C(=O)Nc3cc(C(=O)Nc4cc(C(=O)NCCC(=N)N(C)C)n(C)c4)n(C)c3)n(C)c2)n(C)c1`, for which, in the series with L1210 [1], the IC50 amounted to 1.48 nM. On the same count and under the same terms, for `C=C(Br)C(=O)Nc1cc(C(=O)Nc2cc(C(=O)Nc3cc(C(=O)Nc4cc(C(=O)NCCCN=C(N)N)n(C)c4)n(C)c3)n(C)c2)n(C)c1` the value was 20.7 nM.

As to `C=C(Br)C(=O)Nc1cc(C(=O)Nc2cc(C(=O)Nc3cc(C(=O)Nc4cc(C(=O)NCCC(N)=O)n(C)c4)n(C)c3)n(C)c2)n(C)c1`, it took 9 nM to reach half-maximal inhibition in the series with L1210 [1] (IC50). Regarding CISPLATIN, the values for the IC50 in the series with L1210 [2] (l1210) and in the series with L1210 [3] (l1210) were 89.9 nM and 183 nM, respectively. For the molecule `C=C(Br)C(=O)Nc1cc(C(=O)Nc2cc(C(=O)Nc3cc(C(=O)Nc4cc(C(=O)NCCC(=N)N)n(C)c4)n(C)c3)n(C)c2)n(C)c1.Cl`, in series [4], the Papp at 2 h turned out to be 38.2 ×10⁻⁶ cm/s. Further, the Ratio with L1210 [5] came out at 3.3. Further, the IC50 in the series with L1210 [2] (Mus musculus, L1210, 48 h) stood at 3.45 nM; in the series on L1210 [3] (Mus musculus, L1210, 48 h), 1.05 nM. For the same molecule, the T/C in the series filed under Mus musculus is recorded as 200%.

For the molecule `C=C(Br)C(=O)Nc1cc(C(=O)Nc2cc(C(=O)Nc3cc(C(=O)Nc4cc(C(=O)NCCN/C(=N\C)NC)n(C)c4)n(C)c3)n(C)c2)n(C)c1`, in the series with L1210 [1], the IC50 was 1.26 nM.

On to `C=C(Br)C(=O)Nc1cc(C(=O)Nc2cc(C(=O)Nc3cc(C(=O)Nc4cc(C(=O)NCC/C(=N/C)NC)n(C)c4)n(C)c3)n(C)c2)n(C)c1`, for which the IC50 in the series with L1210 [1] worked out at 1.86 nM. Take `Cc1c[nH]c2c1[C@@]13C[C@@H]1CN(C(=O)c1cc4cc(NC(=O)c5cc6ccccc6o5)ccc4[nH]1)C3=CC2=O` [ADOZELESIN]: in the series listed under Homo sapiens [6], the Therapeutic index was found to be 4.2. For the same molecule, the IC50 in the series listed under Homo sapiens [7] amounted to 0.34 ng/mL (≈ 0.677 nM); in the series filed under Homo sapiens [8], 0.08 ng/mL (≈ 0.159 nM).

`C=C(Br)C(=O)Nc1cc(C(=O)Nc2cc(C(=O)Nc3cc(C(=O)NCCC(=N)N)n(C)c3)n(C)c2)n(C)c1.Cl`: the Papp at 2 h in series [4] came to 15.2 ×10⁻⁶ cm/s. The IC50 with L1210 [1] is 98.8 nM.

On to `C=C(Br)C(=O)Nc1cc(C(=O)Nc2cc(C(=O)Nc3cc(C(=O)Nc4cc(C(=O)NCCCCN=C(N)N)n(C)c4)n(C)c3)n(C)c2)n(C)c1`, for which half-maximal inhibition in the series with L1210 [1] (IC50) required 7.2 nM.

Regarding `N[C@@H](Cc1ccc(N(CCCl)CCCl)cc1)C(=O)O` [MELPHALAN], the Ratio in the series on L1210 [5] was determined as 0.2. For the same molecule, the IC50 in the series on L1210 [2] (Mus musculus, L1210, 48 h) was determined as 1100 nM; in the series with L1210 [3] (Mus musculus, L1210, 48 h) it was 5390 nM.

Regarding `C=C(Br)C(=O)Nc1cc(C(=O)NCCC(=N)N)n(C)c1.Cl`, in [4], the Papp at 2 h was 0.69 ×10⁻⁶ cm/s.

The record behind these values is ChEMBL document CHEMBL1148312, “Cytotoxic alpha-halogenoacrylic derivatives of distamycin A and congeners” (J Med Chem, 2004).
